From ChEMBL document CHEMBL1629684, “Effects of ravuconazole treatment on parasite load and immune response in dogs experimentally infected with Trypanosoma cruzi” (Antimicrob Agents Chemother, 2010)
The source made the active and inactive calls.

Assays:
Trypanosoma cruzi [1] = experiment: Antitrypanosomal activity against Trypanosoma cruzi Berenice-78 infected in mongrel dog assessed as reduction in parasite-induced intrafascicular collagen deposition in right atrium at 12 mg/kg, po BID after 180 days […]; format: functional, organism-based; set-up: dose 12 mg/kg; conditions: Cardiac atrium
[2] = Half life in po dosed human; format: ADME, organism-based; conditions: in vivo
[3] = Half life in mouse; format: ADME, organism-based; conditions: in vivo
Canis familiaris [4] = experiment: Immunostimulatory activity in mongrel dog infected with Trypanosoma cruzi Berenice-78 assessed as reduction in INFgamma production in right atrium at 12 mg/kg, po BID after 180 days by semiquantitative RT-PCR; format: functional, organism-based; set-up: dose 12 mg/kg; conditions: Canis lupus familiaris, Cardiac atrium
Procedure, shortened: (§1)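 Dogs were euthanized 6 months after the end of treatment. RNA was extracted from the right atrium with acid guanidinium thiocyanate-phenol-chloroform. One microgram was DNase treated and reverse transcribed with oligo(dT) for 1 h at 42°C. IFN-γ or IL-10 cDNA was amplified with 1.5 mM MgCl2: 94°C 5 min, n cycles of 94/57/72°C, final extension 72°C 6 min. Expression was scored semiquantitatively against infected untreated and noninfected dogs.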

Canis familiaris [5] = experiment: Immunostimulatory activity in mongrel dog infected with Trypanosoma cruzi Berenice-78 assessed as reduction in IL10 production in right atrium at 7 mg/kg, po BID after 180 days by semiquantitative RT-PCR; format: functional, organism-based; set-up: dose 7 mg/kg; conditions: Canis lupus familiaris, Cardiac atrium; procedure, shortened: as §1
Canis familiaris [6] = experiment: Toxicity in mongrel dog infected with Trypanosoma cruzi Y assessed as weight loss at 12 mg/kg, po BID for 90 days started 12 to 22 days postinfection measured after 1 day; format: organism-based, Canis lupus familiaris; set-up: dose 12 mg/kg, route oral; conditions: in vivo, 24 h
Procedure, shortened: (§2)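 Body weight gain, in kg, was recorded for infected dogs 1 day and 6 months after the end of oral b.i.d. treatment. Treated animals were compared with infected untreated and noninfected control groups.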

Canis familiaris [7] = experiment: Toxicity in mongrel dog infected with Trypanosoma cruzi Berenice-78 assessed as weight loss at 12 mg/kg, po BID for 90 days started 12 to 22 days postinfection measured after 6 months; format: organism-based, Canis lupus familiaris; set-up: dose 12 mg/kg, route oral; conditions: in vivo, 4383 h; procedure, shortened: as §2
Canis familiaris [8] = experiment: Toxicity in mongrel dog infected with Trypanosoma cruzi Berenice-78 assessed as weight loss at 7 mg/kg, po BID for 90 days started 12 to 22 days postinfection measured after 6 months; format: organism-based, Canis lupus familiaris; set-up: dose 7 mg/kg, route oral; conditions: in vivo, 4383 h; procedure, shortened: as §2
Trypanosoma cruzi [9] = experiment: Antimicrobial activity against Trypanosoma cruzi Y infected in mongrel dog assessed as suppression of microbial proliferation at 7 mg/kg, po BID started 12 to 22 days postinfection measured after 1 day; format: functional, organism-based; set-up: dose 7 mg/kg
Procedure, shortened: (§3)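 Mongrel dogs, 4 months old, dewormed and vaccinated, were inoculated with 2.0 × 10^3 bloodstream trypomastigotes/kg. Oral b.i.d. (q12h) dosing began 12 to 22 days postinfection, once parasitemia appeared. Dosing ran 90 days at 12 mg/kg and 60 days at 7 mg/kg, with 5 dogs per group. Parasitemia was read by fresh-blood examination of marginal ear vein blood from day 10 of infection until parasites were undetectable.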

Trypanosoma cruzi [10] = experiment: Antimicrobial activity against Trypanosoma cruzi Berenice-78 infected in mongrel dog assessed as suppression of microbial proliferation at 7 mg/kg, po BID started 12 to 22 days postinfection measured after 1 day; format: functional, organism-based; set-up: dose 7 mg/kg; procedure, shortened: as §3
Trypanosoma cruzi [11] = experiment: Antimicrobial activity against Trypanosoma cruzi Y infected in mongrel dog assessed as parasite level in blood of dog at 7 mg/kg, po BID started 12 to 22 days postinfection measured after 30 days by PCR analysis; format: functional
Procedure, shortened: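 Blood PCR for T. cruzi on treated dogs (n = 5 per group) at 1 and 6 months posttreatment. Each reaction took 2 μl blood DNA template in Tris-HCl pH 9.0, 75 mM KCl, 3.5 mM MgCl2 and 0.2 mM dNTPs. Cycling was 95°C 5 min, then 2 cycles annealing at 30°C, 33 cycles at 40°C, and 72°C 5 min. Products were run on 6% polyacrylamide and silver stained. Reported as rate of positive animals.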

Canis familiaris [12] = experiment: Immunostimulatory activity in mongrel dog infected with Trypanosoma cruzi Y assessed as production of antibody IgG at 12 mg/kg, po BID for 90 days measured up to 30 days by ELISA; format: functional, organism-based; set-up: dose 12 mg/kg; conditions: Canis lupus familiaris
Procedure, shortened: (§4)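 Serum was taken before inoculation and then monthly until 6 months posttreatment, and stored at −80°C. ELISA plates were coated with alkaline extract of Y-strain parasites grown to exponential phase in LIT medium. Bound total IgG or IgG2 was detected with peroxidase-labeled anti-dog conjugates and read at 490 nm. Cutoff was the mean absorbance of 10 uninfected dogs plus 2 SD.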

Canis familiaris [13] = experiment: Immunostimulatory activity in mongrel dog infected with Trypanosoma cruzi Y assessed as production of antibody IgG2 at 12 mg/kg, po BID for 90 days measured up to 30 days by ELISA; format: functional, organism-based; set-up: dose 12 mg/kg; conditions: Canis lupus familiaris; procedure, shortened: as §4
Canis familiaris [14] = experiment: Immunostimulatory activity in mongrel dog infected with Trypanosoma cruzi Y assessed as production of antibody IgG2 at 7 mg/kg, po BID for 90 days measured up to 30 days by ELISA; format: functional, organism-based; set-up: dose 7 mg/kg; conditions: Canis lupus familiaris; procedure, shortened: as §4
Canis familiaris [15] = experiment: Immunostimulatory activity in mongrel dog infected with Trypanosoma cruzi Berenice-78 assessed as production of antibody IgG at 12 mg/kg, po BID for 90 days measured up to 30 days by ELISA; format: functional, organism-based; set-up: dose 12 mg/kg; conditions: Canis lupus familiaris; procedure, shortened: as §4
Canis familiaris [16] = experiment: Toxicity in mongrel dog infected with Trypanosoma cruzi Y assessed as weight loss at po BID for 90 days started 12 to 22 days postinfection measured after 1 day; conditions: in vivo, 24 h

For C[C@@H](c1nc(-c2ccc(C#N)cc2)cs1)[C@](O)(Cn1cncn1)c1ccc(F)cc1F [RAVUCONAZOLE], the Activity (Trypanosoma cruzi [1]) was “Active”, the half-life [2] was no less than 120 h and the half-life [3] was 4.5 h. For the same molecule, the Activity (Canis familiaris [4]) was “Active”, the Activity (Canis familiaris [5]) was “Active” and the Activity (Canis familiaris [6]) was “Non-toxic”. The Activity (Canis familiaris [7]) was “Non-toxic”, the Activity (Canis familiaris [8]) was “Non-toxic” and the Activity (Trypanosoma cruzi [9]) was “Non-toxic”. For the same molecule, the Activity (Trypanosoma cruzi [10]) was “Non-toxic”, the Activity (Trypanosoma cruzi [11]) was 40% and the Activity (Canis familiaris [12]) was “Active”. For the same molecule, the Activity (Canis familiaris [13]) was “Active”, the Activity (Canis familiaris [14]) was “Active” and the Activity (Canis familiaris [15]) was “Active”. For the same molecule, the Activity (Canis familiaris [16]) was “Non-toxic”.
